# The entries come from a sample that favours hits as a whole.
# UPR CHOP act – activators of apoptotic arm of unfolded protein response (CHOP). CHO-CHOP luciferase reporter, UPR activation, luminescence; percent of tunicamycin response over DMSO baseline. hit rate 0.34% among 330,000. activation, % at 10 µM. AID 449763;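 active = at 10 µM dose, activation of 40% or more, normalized to positive control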;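 also: 100% = tunicamycin at 10 µg/mL and 0% = DMSO alone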
#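 System: CHO-CHOP luciferase reporter cell line | Buffer or medium: F12 medium containing 10% fetal bovine serum | Doses: One dose, 10 µM in 0.5% DMSO | Times: 6 h compound exposure at 37 °C after overnight seeding | Signal: Luciferase luminescence | Read-out: % activation vs tunicamycin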
# CHOP inhibitor – inhibitors of CHOP induction in ER stress response; hit rate 3.8% among 220,000; CHO-K1 CHOP-promoter luciferase, tunicamycin-induced, 15-18 h; inhibition, % at 10 µM;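 active = compounds that reduced the stress-induced luciferase reporter signal by more than about 70% of percent inhibition, limit read from the data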;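 also: 0% = tunicamycin plus vehicle and 100% = wells without tunicamycin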
# Jurkat NFkB inh – inhibitors of the PMA/ionomycin-induced NF-kB reporter in Jurkat cells. PMA/ionomycin-induced NF-kB luciferase reporter, luminescence. inhibition, % at 4 µM. hit rate 0.53% among 330,000. AID 435003; in the data active = inhibition above about 50%
# XBP1 UPR activ – activators of adaptive arm of unfolded protein response (XBP1) | AID 463104 | CHO-XBP1 luciferase reporter, IRE1-XBP1 UPR activation, luminescence; percent of tunicamycin response, DMSO as zero | activation, % at 20 µM | hit rate 0.33% among 330,000;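 active = versus positive control, 20 µM dose yields 30% or more activation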;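 also: 100% = tunicamycin at 10 µg/mL and 0% = DMSO only wells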
#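 Material: CHO cell line with stable XBP1 luciferase reporter; schedule: 16-18 h cell attachment at 37 °C, then 6 h compound exposure; signal: glow luminescence from Steady-Glo reagent; medium: serum-containing F12 medium, 10% FBS; benchmarks: tunicamycin 10 µg/mL and vehicle-only wells; read-out: percent activation relative to tunicamycin reference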
# 697 NFkB inh – lowers PMA/ionomycin-induced NF-kB signal in 697 B cells. 697 B-cell NF-kB luciferase reporter, 16 h. inhibition, % at 4 µM. hit rate 0.33% among 330,000; in the data active = inhibition above about 35%
# Active calls of the source: *; / = no result shown.
SMILES,UPR CHOP act,CHOP inhibitor,Jurkat NFkB inh,XBP1 UPR activ,697 NFkB inh
Cc1c(N=C2N=C(NC(=O)Nc3ccc(Cl)cc3)c3ccccc32)c(=O)n(-c2ccccc2)n1C,3.1,92.4*,-3.7,25.0,14.7
O=C1CN(C(=O)Cn2ncc(Cl)c(Cl)c2=O)c2ccccc2N1,/,92.0*,/,/,/
CCOC(=O)c1cc(C(=O)OCC)c2cc(Br)ccc2n1,-0.6,87.6*,1.6,-2.4,18.8
CCOC(=O)C1=C(C)NC(SCC(=O)Nc2nc(C)cs2)=C(C#N)C1c1cccs1 (configuration not stated),0.0,74.5*,11.8,-1.6,18.5
S=c1[nH]nc(Cn2cnc3ccccc32)n1-c1ccccc1Cl,0.7,1.9,-2.9,-1.4,4.3
O=C(Nc1ccc(S(=O)(=O)N2CCOCC2)cc1)c1ccc(=O)[nH]c1,1.8,1.9,12.3,-1.9,6.4
Cc1nn2c(N3CCOCC3)c3c(nc2c1-c1ccccc1)CCCC3,0.2,71.9*,0.4,-0.5,-11.3
C=CCOC(=O)C1=C(C)NC(SCC(N)=O)=C(C#N)C1c1cccs1 (configuration not stated),-1.1,-2.4,-10.3,-5.3,1.8
COC(=O)Cn1c(=NC(=O)C2COc3ccccc3O2)sc2cc(S(N)(=O)=O)ccc21 (configuration not stated),1.2,1.9,2.4,-1.4,22.4
COc1ccc(/C=C/C(=O)N2c3ccccc3Sc3ccc(C(F)(F)F)cc32)cc1,-2.8,31.4,-6.2,-3.8,0.0
COc1cccc(OC)c1C(=O)Nc1ccc(N2CCN(C(=O)c3cccs3)CC2)cc1,-1.2,/,-1.1,-4.9,-3.8
CCCc1cc(=O)[nH]c(Nc2ccc(Cl)cc2)n1,-1.4,11.0,0.5,-4.8,7.8
COc1cc(Br)cc(/C=N/NC(=O)Cc2ccc(C(F)(F)F)cc2[N+](=O)[O-])c1O,0.0,26.1,16.2,-2.3,3.9
CCOC(=O)Cn1nnnc1CN(CCc1ccccc1)Cc1cc2cc(CC)ccc2[nH]c1=O,2.0,80.5*,4.1,-0.5,16.4
O=C(CSc1nnc(-c2ccco2)o1)c1ccc(O)cc1O,0.5,38.0,-3.4,-1.4,-4.4
Clc1ccc(OCc2nnc(SCc3nnc(-c4ccccc4)o3)o2)c(Cl)c1,1.6,76.5*,-13.1,-2.9,6.9
COc1cc(O)c(C(C)=O)c(CC(=O)O)c1,1.2,9.9,17.0,-1.8,5.2
Cc1ccc2nc(NC(=O)CCNS(=O)(=O)c3ccc(Br)s3)sc2c1,1.7,71.2*,-15.3,-0.6,5.0
COc1cc(/C=N/Nc2snc(SC)c2C#N)cc(OC)c1OC,25.7,20.2,10.1,9.1,-150.0
O=C(NCCNC(=O)c1cc(OCC(F)(F)F)ccc1OCC(F)(F)F)Nc1ccc(OC(F)(F)F)cc1,-2.6,90.4*,-6.4,2.1,-9.3
CCCCN1CCC(n2c(=O)[nH]c3ccccc32)CC1,/,-1.4,/,/,/
CN1c2ccccc2C(C)(C)[C@]12C=Cc1cc(O)ccc1O2,-1.4,95.2*,26.9,1.6,-94.7
CC(=O)C(Cl)C(=O)Nc1ccccc1 (configuration not stated),/,83.1*,/,/,/
CS(=O)(=O)N(CC(=O)N1CCN(C(c2ccccc2)c2ccccc2)CC1)C1CCCCC1,-1.4,78.8*,-1.4,2.5,0.2
O=C(Nc1cccnc1)c1c(O)c2cccc3c2n(c1=O)CC3,0.8,80.2*,-18.7,3.8,-16.6
SMILES,UPR CHOP act,CHOP inhibitor,Jurkat NFkB inh,XBP1 UPR activ,697 NFkB inh
CCN(CC(=O)Nc1ccc(C)c(S(=O)(=O)N2CCOCC2)c1)Cc1ccccc1,1.0,/,-9.5,0.2,0.2
O=C(O)c1ccc(C[n+]2c(-c3ccccc3)csc2Nc2ccccc2)cc1,1.9,-4.2,-4.6,-1.4,4.9
O=c1ccc2cc(S(=O)(=O)N3CCN(c4cc(Cl)ccc4Cl)CC3)ccc2o1,0.7,70.5*,9.0,-2.3,-0.7
CN1C(=O)/C(=C/c2ccccc2Cl)Sc2ccc(C(=O)NCc3cccnc3)cc21,0.9,81.5*,-9.2,-1.1,-12.0
COc1ccccc1NC(=O)Cn1nnc(-c2ccccc2NC(=O)c2cnccn2)n1,2.2,89.9*,0.7,2.9,-10.0
O=C(NCCc1ccccc1)C(c1cccs1)N(C(=O)CCl)c1ccc(Cl)cc1 (configuration not stated),-0.6,110.6*,48.4,-6.6,26.9
Cc1cccc(/C=C/c2onc(C)c2S(=O)(=O)N2CCC(C(=O)NC(C)C)CC2)c1,1.2,/,6.7,-2.8,12.6
CC1(C)C2CC[C@]3(C)C(CC=C4[C@@H]5C[C@@](C)(CO)[C@@H]6C[C@@]5(CC[C@]43C)C(=O)O6)[C@@]2(C)CC[C@@H]1O (some centres not stated),-0.9,/,-4.5,0.1,-1.3
COc1ccc(C(=O)N[C@H](C(=O)Nc2nc3ccccc3[nH]2)C(C)C)cc1,3.1,-33.6,28.4,18.8,-185.5
O=C(NCCc1ccccc1)C(c1cccs1)N(C(=O)c1csnn1)C1CC1 (configuration not stated),-1.7,30.2,8.3,1.6,10.0
CCOc1cccc(-c2nnc3sc(COc4ccc(C)cc4)nn23)c1,-0.4,70.3*,12.8,-2.7,4.3
CCOC(=O)Cc1csc(NC(=O)c2cccs2)n1,0.1,15.1,-33.6,-1.8,-28.4
Nc1ccc(Oc2cccc(Oc3ccc(N)cc3)c2)cc1,-7.5,88.5*,-8.7,-3.8,22.1
CCOc1ccc(NCC(=O)Nc2ccc(C)cc2C)cc1,1.5,19.1,2.0,-0.4,4.1
CC(C)(C)c1ccc(C(=O)NNC(=O)CCC(=O)Nc2ccccc2)cc1,3.2,/,-17.0,-2.2,18.3
COc1ccccc1C(C(=O)NC1CCCC1)N(C(=O)c1csnn1)C1CC1 (configuration not stated),1.0,/,-13.3,-4.7,-8.5
Cc1ccc(CNC(=O)c2nccnc2C(=O)O)cc1,0.7,/,2.5,-4.2,7.5
COC(=O)c1c(NC(=S)NN2CCOCC2)sc2c1CCCC2,-2.1,22.6,-8.6,4.0,-15.5
O=C(Cn1nnc(-c2ccccc2NC(=O)c2cccs2)n1)Nc1ccccc1,0.5,79.7*,-18.1,0.5,-6.9
Cc1nn2c(NCCCN(C)C)c3c(nc2c1-c1ccccc1)CCC3,-0.4,93.0*,-5.1,1.8,15.5
CC1CC(C)CN(CCOc2ccccc2-c2ccccc2)C1 (configuration not stated),1.6,92.6*,-4.9,0.5,-10.6
Cc1ccc(C(=O)NC2CCc3ccccc3C2=O)cc1 (configuration not stated),0.2,13.9,-107.1,-1.8,-103.7
CSc1nsc(N/N=C/c2ccc3c(c2)OCO3)c1C#N,6.7,76.5*,-107.9,3.8,-221.8
O=c1oc(CCCO)cc2ccc(Br)cc12,1.6,/,0.3,3.3,15.4
O=C(O)c1ccccc1C(=O)Nc1ccc(S(=O)(=O)Nc2ccc(F)cc2)cc1,2.0,/,5.8,-0.8,13.1
Cc1cc(C)c(OCC(=O)N/N=C/c2ccc3c(c2)OCO3)c(C)c1,-1.2,72.6*,23.8,0.8,1.0

# Screening data deposited in PubChem BioAssay by several laboratories.
